tolC growth inh: growth inhibitors of E. coli BW25113 tolC mutant; 65,000 tested, 2.2% active; OD615; growth inhibition, % at 10 µM (by protocol);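 active = growth inhibition at or above a cutoff equal to the mean over every tested compound plus 3 SD, cut at about 60% in these data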;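 note: growth measured after 20 h incubation at 37 °C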
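Test system: tolC-deleted E. coli BW25113 | Medium: LB with kanamycin 50 µg/mL | Compound dosing: Single concentration, 10 µM final per compound | Schedule: 37 °C, 20 h exposure | Measured by: OD at 615 nm | Evaluation: Percent growth inhibition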
PostGolgi ctrl: inhibits growth of the yeast control strain | efflux-deficient yeast background strain, growth absorbance A615, 16 h | inhibition, % at 10 µM | 98,000 tested, 5% active
PLAP activator: activates human placental alkaline phosphatase; P05187; purified PLAP enzyme, luminescent substrate read-out; hits give high values; activation fold at 20 µM; 96,000 tested, 1.2% active; AID 696; in the data active = activation fold above about 2
HePTP inh: human HePTP phosphatase inhibition; inhibition, % at 20 µM; recombinant HePTP phosphatase activity, OD absorbance; 110,000 tested, 0.64% active; AID 521; in the data active = inhibition above about 50%;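 note: plate controls were vehicle for no effect and reference inhibitor for full effect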
Target sequence (P35236 whole entry, looked up): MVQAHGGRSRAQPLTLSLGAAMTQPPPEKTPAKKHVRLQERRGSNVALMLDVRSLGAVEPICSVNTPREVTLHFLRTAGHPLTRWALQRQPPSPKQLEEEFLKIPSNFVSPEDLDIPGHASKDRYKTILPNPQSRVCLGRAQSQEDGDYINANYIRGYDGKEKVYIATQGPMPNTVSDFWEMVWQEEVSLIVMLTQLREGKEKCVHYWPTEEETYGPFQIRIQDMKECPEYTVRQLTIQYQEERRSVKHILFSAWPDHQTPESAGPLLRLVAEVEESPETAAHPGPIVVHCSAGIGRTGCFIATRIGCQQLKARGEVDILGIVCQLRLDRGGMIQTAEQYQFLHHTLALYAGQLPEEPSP
PostGolgi yeast: growth inhibition of a yeast mutant, post-Golgi transport screen | post-Golgi transport phenotypic cell assay | inhibition, % at 10 µM | 98,000 tested, 0.9% active | AID 739;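 note: yeast cells grown in 1536-well plates; yeast grown about 18 h at 30C before absorbance read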
E coli WT exp: blocks growth of wild type E. coli BW25113. AID 710. OD600 absorbance. 98,000 tested, 0.15% active. growth inhibition, % at 100 µM;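 active = growth inhibition above about 50% at one test dose, limit read from the data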;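 note: growth measured after 20 h incubation at 37 °C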
* marks the source's active call; other numbers are inactive results; · = no result shown. In the library only some 5.5% were active in any assay of this set; here they are far more common. Cut-off read from the data, not from the text of the source, unless noted: active = inhibition above about 30%; inactive = the rest.

SMILES	tolC growth inh	PostGolgi ctrl	PLAP activator	HePTP inh	PostGolgi yeast	E coli WT exp
O=C(Nc1ccc2c(c1)OCO2)c1ccc(COc2ccc3c(c2)CCC3)o1	72*	16	0.8	-3	-9	-1
COc1ccc(NC(=O)NCCCN2CCc3ccccc3C2)cc1	-19	5	1.6	-1	0	7
Nc1nonc1NC(=O)N/N=C\c1ccccc1F	·	·	·	-6	·	·
COc1ccc(/C=C2\C(=O)NC(=O)N(c3ccccc3)C2=O)c2ccccc12	·	·	·	8	·	·
c1ccc(N2CCN(c3ncnc4c3oc3ccccc34)CC2)cc1	94*	35*	0.9	5	-1	-15
O=C(c1cccs1)N1CCCC(c2ccccc2)C1 (stereo not given)	8	37*	0.9	2	-2	9
Cc1ccccc1NC(=S)NC(=O)C12CC3CC(CC(C3)C1)C2	·	·	·	-21	·	·
COc1ccccc1-c1cc(C(=O)NCc2ccccc2)no1	80*	26	0.9	3	9	-10
COC(=O)c1ccsc1NC(=O)CN1CCN(Cc2ccc3c(c2)OCO3)CC1	·	6	1.4	·	-1	-14
COC(=O)C(CC(=O)c1ccc(Br)cc1)n1ccnc1 (stereo not given)	5	-3	1.1	10	-5	59*
Cn1c(NC(=O)c2ccccc2NC(=O)C(C)(C)C)nc2ccccc21	99*	12	1.9	13	3	-1
COc1cc(C(=O)NNC(=O)NC2CCCCC2)cc(OC)c1OC	·	-7	0.9	·	21	-3
CCc1ccc2nc(NC(=O)c3ccc4c(=O)[nH]c(CN5CCOCC5)nc4c3)sc2c1	-12	4	2.3*	7	-3	-7
Cc1nc2ccccc2c(=O)n1NC(=O)Cc1ccc(Br)cc1	·	-1	1	·	-2	7
CN(C1CCCCC1)S(=O)(=O)c1ccc(NC(=O)C2CCCCC2)cc1	·	63*	1	·	-6	2
COc1ccc(-c2nnc(SCc3nc4ccccc4s3)n2C(C)C)cc1	·	30*	0.9	·	1	-5
COc1ccc2ccccc2c1/C=C1\SC(=S)N(C2CCCCC2)C1=O	·	·	·	-17	·	·
CCOc1ccc(OCCSc2nnnn2C2CCCCC2)cc1	65*	-1	0.9	7	-6	-2
O=C(CNCCC1=CCCCC1)Nc1ccc(N2CCCCCC2)cc1	·	100*	1.5	·	-1	40
Cc1cc(C)c(S(C)(=O)=O)c(Oc2cccc(Cl)c2)n1	·	3	0.8	·	32*	-8
COc1cccc(Nc2nc(N)nc(-c3oc4ccccc4c3C)n2)c1	·	77*	1.2	·	26	3
O=C(/C=C/c1cc(Br)cs1)Nc1ccccc1	·	·	·	5	·	·
Cc1ccc2nc(Nc3ccc4[nH]c(=O)[nH]c4c3)c(-n3nc(C)cc3C)nc2c1	23	31*	0.8	·	-2	-5
COc1ccc(NC(=O)CSc2nc3ccccc3o2)c(OC)c1	·	·	·	11	·	·
CN1C(=O)C(=Cc2c(Cl)cccc2Cl)C(=O)N(C)C1=O	·	·	·	-6	·	·
SMILES	tolC growth inh	PostGolgi ctrl	PLAP activator	HePTP inh	PostGolgi yeast	E coli WT exp
Cc1cccc(C)c1Nc1nc2ccccc2o1	-10	5	1	-2	-4	9
N#CCc1ccc(NC(=O)Nc2cccc(Cl)c2)cc1	27	31*	0.9	8	-1	2
CCOC(=O)C(C)Oc1ccc2c(CC)cc(=O)oc2c1C (stereo not given)	·	12	0.9	·	-2	5
O=C(Nc1ccccc1)Nc1ccc(S(=O)(=O)N2CCCCC2)cc1	100*	30*	1	4	-10	27
Cc1ccc(-c2cnc(NC(=O)CCC(=O)N3CCCCC3)n2C)cc1	·	4	1.5	-7	1	7
NCCCNc1ccc(C(F)(F)F)cc1[N+](=O)[O-]	·	·	·	2	·	·
O=C(CSC1CC(=O)N(CC(c2ccccc2)c2ccccc2)C1=O)Nc1ccc(Cl)cc1 (stereo not given)	·	41*	1	·	11	-22
O=C(O)C1CCC(=O)N1Cc1ccccc1Cl (stereo not given)	-16	30*	0.9	-14	0	5
O=CN1Cc2[nH]c3ccccc3c2N(c2ccc(Cl)cc2)C1=O	-1	5	1.1	2	5	4
COc1ccc(/C=C/C(=O)O)cc1S(=O)(=O)Nc1cccc(C(=O)O)c1	·	·	·	10	·	·
O=C(COc1ccc2ccccc2c1)Nc1ccc(Br)c(Cl)c1	·	·	·	2	·	·
CCOC(=O)c1c(C)oc2c1c(C(c1cccnc1)N1CCN(C)CC1)c(O)c1ccccc12 (stereo not given)	12	·	1.5	12	·	·
Cc1ccc(N(C(=O)C2CCCC2)C2C=CS(=O)(=O)C2)cc1 (stereo not given)	5	39*	1	-3	5	1
CSCC[C@H](NC(=O)OC(C)(C)C)c1nnc(SCc2cccc(F)c2)o1	29	6	1.6	-1	14	-6
Cc1ccc(Cl)c(OCCCCN2CCOCC2)c1	·	·	·	8	·	·
CC1CCN(C(=O)CSc2nnc(-c3cc4ccccc4cc3O)n2Cc2ccco2)CC1	26	39*	1.4	-3	0	-2
COC(=O)C1=C(C)N(Cc2cccnc2)C(=O)/C1=C\c1cccc(Cl)c1Cl	·	·	·	4	·	·
COc1cccc(OCCCCN2CC(C)OC(C)C2)c1 (stereo not given)	·	43*	1.3	·	86*	2
O=C(Nc1ccc(OC(F)(F)F)cc1)C1CCCN1S(=O)(=O)c1ccc(Cl)cc1 (stereo not given)	·	·	·	-3	·	·
CC(C)c1ccc(-c2noc(C3CCCN(C(=O)c4ccc(F)cc4F)C3)n2)cc1 (stereo not given)	68*	14	1.4	5	-5	-22
COc1ccc(/C=N/NC(=O)C(C)Nc2ccc(Cl)cc2)c(OC)c1 (stereo not given)	·	·	·	-9	·	·
Cc1cccc(N2CCN(C(=O)c3ccc(NS(=O)(=O)c4c(C)noc4C)cc3)CC2)c1C	84*	14	1.4	-13	5	-12
C=CCN1C(=O)/C(=C\c2cc(Cl)c(OCc3ccccc3Cl)c(OC)c2)SC1=S	·	·	·	1	·	·
O=C(CCN1C(=O)c2ccccc2C1=O)Nc1ccc2c(c1)OCCO2	-9	35*	1	6	-7	-3
CC(=O)NCCc1ccc(S(=O)(=O)Nc2cccnc2)cc1	-10	33*	1	-2	5	4
SMILES	tolC growth inh	PostGolgi ctrl	PLAP activator	HePTP inh	PostGolgi yeast	E coli WT exp
Cc1nc2ncnn2c(N2CCCC(C(=O)Nc3ccc4c(c3)CCC4)C2)c1C (stereo not given)	18	16	2.1*	-2	1	5
CCCCN(CC)CCCNC(=O)c1cc2cc3ccc(OC)cc3nc2o1	0	46*	1.4	15	7	2
CCN(CC)CCNc1nc2c(c(=O)[nH]c(=O)n2C)n1CC(O)COc1ccc(Cl)cc1Cl (stereo not given)	-7	16	2*	13	4	2
Cc1ccc(C)c(NC(=O)C2CC(=O)N(c3ccc(Br)cc3)C2)c1 (stereo not given)	·	·	·	0	·	·
Cc1cc(Nc2ccc(F)cc2Cl)n2nc(C)nc2n1	-8	32*	1.8	1	11	5
O=C1NC(=Nc2ccc(O)cc2)S/C1=C\c1ccc([N+](=O)[O-])cc1	·	·	·	93*	·	·
Cc1cccc(C)c1NC(=S)NC(=O)c1ccco1	·	·	·	5	·	·
Cc1ccc(NC(=O)N(CCCN2CCOCC2)Cc2cc3cc4c(cc3[nH]c2=O)OCO4)cc1	2	13	1.4	8	18	8
O=[N+]([O-])c1ccc(Oc2ccccc2Br)cc1	·	·	·	-8	·	·
